Assay results of several laboratories.
Each line is one published result; the experiments were not run side by side.
Tumor necrosis factor receptor superfamily member 9: Tumor necrosis factor receptor superfamily member 9 (Homo sapiens, UniProt Q07011)

Structure (SMILES)	target	read-out	mode	method	setting	quantity	value
CNC(=O)c1cc2c(Oc3ccc(NC(=O)C4(C(=O)Nc5ccc(F)cc5)CC4)cc3)ccnc2cc1OC	Hepatocyte growth factor receptor (MET, Homo sapiens, UniProt P08581)	enzyme activity	inhibitor	TR-FRET	–	IC50	16.1 nM
COC(=O)[C@H](Cc1c[nH]cn1)NC(=O)CN(CC(=O)O)Cc1ccc2ccccc2c1	Insulin-degrading enzyme (IDE, Homo sapiens, UniProt P14735)	enzyme activity	inhibitor	fluorescence	–	IC50	1200 nM
Cc1cc(Nc2cc3ncccc3c(N[C@@H]3C[C@H]4CC[C@@H](C3)N4CCC#N)n2)n[nH]1	Macrophage colony-stimulating factor 1 receptor (CSF1R, Homo sapiens, UniProt P07333)	binding	–	competition with immobilised ligand	–	Kd	1100 nM
c1cncc(-c2cccc(Nc3nccc(NC4CCCCC4)n3)c2)c1	Tyrosine-protein kinase JAK3, JH1 (JAK3, Homo sapiens, UniProt P52333)	binding	–	competition with immobilised ligand	–	Kd	1300 nM
CCCC[C@@H]1NC(=O)[C@H](Cc2ccc(O)cc2)NC(=O)[C@@H]2CCCN2C(=O)[C@H](CC(=O)O)NC(=O)[C@H](C)NC(=O)[C@H](Cc2ccccc2)NC(=O)[C@@H]2CSCCC(=O)N3CN(CN(C3)C(=O)CCSC[C@@H](C(=O)N[C@@H](CNC(=O)CCc3cn(CCOCCOCCOCCOCCOCCOCCOCCOCCOCCOCCOCCOCCC(=O)NCCC(=O)N(C)CC(=O)N(C)CC(=O)N(C)CC(=O)N(C)CC(=O)N(C)CC(=O)N(C)CC(=O)N(C)CC(=O)N(C)CC(=O)N(C)CC(=O)N(C)CC(=O)NCCCC[C@@H]4NC(=O)[C@H](Cc5cccc6ccccc56)NC(=O)[C@@H]5CCCN5C(=O)[C@@H](NC(C)=O)CSCCC(=O)N5CN6CN(C5)C(=O)CCSC[C@H](NC4=O)C(=O)N[C@@H](CCSC)C(=O)N[C@@H](CCCCNC(=N)N)C(=O)N[C@@H](CC(=O)O)C(=O)N[C@@H](Cc4c[nH]c5ccccc45)C(=O)N[C@@H](CO)C(=O)N[C@@H]([C@@H](C)O)C(=O)N4CCC[C@H]4C(=O)N4C[C@H](O)C[C@H]4C(=O)N[C@@H](Cc4c[nH]c5ccccc45)C(=O)N[C@H](C(N)=O)CSCCC6=O)nn3)C(N)=O)NC1=O)C(=O)CCSC[C@H](NC(C)=O)C(=O)N[C@@H](CC(C)(C)C)C(=O)N1CCC[C@H]1C(=O)N[C@@H](CCC(=O)O)C(=O)N[C@H](C)C(=O)N1CCC[C@H]1C(=O)N[C@@H](Cc1ccc(O)cc1)C(=O)N2	Tumor necrosis factor receptor superfamily member 9	binding	–	SPR	–	Kd	5.1 nM
Cc1cc2nc3c(=O)[nH]c(=O)nc-3n(C[C@H](O)[C@H](O)[C@H](O)COP(=O)(O)OP(=O)(O)OC[C@H]3O[C@@H](n4cnc5c(N)ncnc54)[C@H](O)[C@@H]3O)c2cc1C	Heterogeneous nuclear ribonucleoprotein H3 (Homo sapiens, UniProt P31942)	binding	–	–	lysate	Kd	19 nM
CCCC[C@@H]1NC(=O)[C@H](Cc2ccc(O)cc2)NC(=O)[C@@H]2CCCN2C(=O)[C@H](CC(=O)O)NC(=O)[C@H](C)NC(=O)[C@H](Cc2ccccc2)NC(=O)[C@@H]2CSCCC(=O)N3CN(CN(C3)C(=O)CCSC[C@@H](C(=O)N[C@@H](C)C(N)=O)NC1=O)C(=O)CCSC[C@H](NC(C)=O)C(=O)N[C@@H](CC(C)(C)C)C(=O)N1CCC[C@H]1C(=O)N[C@@H](CCC(=O)O)C(=O)N[C@H](CCCCNC(=O)CCc1cn(CCOCCOCCOCCOCCOCCC(=O)N[C@H]3CSCCC(=O)N4CN5CN(C4)C(=O)CCSC[C@H](NC(=O)[C@@H](CC(=O)O)NC(=O)[C@H](Cc4cccc6ccccc46)NC(=O)[C@@H]4CCCN4C3=O)C(=O)N[C@@H](CCSC)C(=O)N[C@@H](CCCCNC(=N)N)C(=O)N[C@@H](CC(=O)O)C(=O)N[C@@H](Cc3c[nH]c4ccccc34)C(=O)N[C@@H](CO)C(=O)N[C@@H]([C@@H](C)O)C(=O)N3CCC[C@H]3C(=O)N3C[C@H](O)C[C@H]3C(=O)N[C@@H](Cc3c[nH]c4ccccc34)C(=O)N[C@H](C(N)=O)CSCCC5=O)nn1)C(=O)N1CCC[C@H]1C(=O)N[C@@H](Cc1ccc(O)cc1)C(=O)N2	Tumor necrosis factor receptor superfamily member 9	binding	–	SPR	–	Kd	3.4 nM
Cc1cnc(-c2ccc(-c3ccc(NC(=O)Nc4c(F)cc(F)cc4F)cc3F)c3c2C(=O)NC3)[nH]1	Myosin-IIIa (MYO3A, Homo sapiens, UniProt Q8NEV4)	binding	–	competition with immobilised ligand	–	Kd	13 nM
